According to ChEMBL document CHEMBL4715860 (J Med Chem, 2020):
The source made the active and inactive calls. The rule behind the calls is not given here.

Columns and labels:
[1] = Inhibition of mTOR2 in human A2058 cells assessed as reduction in PKB/Akt phosphorylation at Ser473 incubated for 1 hr by Western blot analysis; type: cell-based; details: A2058, 1 h
How it was run: (§1)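 A2058 cells grown 24 h at 37 °C, then exposed to inhibitor or DMSO for 1 h. Cells were PFA-fixed and stained for pPKB Ser473 or pS6 Ser235/236 by in-cell western with IR-dye secondary antibodies. Signal normalized to tubulin and to DMSO. IC50 from a 7-point (triplicate) or 11-point (duplicate) 1:2 series.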

[2] = Inhibition of mTORC1 in human A2058 cells assessed as reduction in RPS6 phosphorylation at S235/236 residue incubated for 1 hrs by Western blot analysis; type: cell-based; details: A2058, 1 h; how it was run: as §1
[3] = target: PI3-kinase p110-alpha/p85-alpha (Homo sapiens, UniProt P42336); test: Inhibition of alexa fluor 647-labeled kinase tracer 314 binding to recombinant human N-terminal His-tagged p110alpha/p85alpha expressed in baculovirus expression system measured after 60 mins by LanthaScreen TR-FRET assay relative to control
Chain of PI3-kinase p110-alpha/p85-alpha (P27986 whole entry, the tested form may be a part): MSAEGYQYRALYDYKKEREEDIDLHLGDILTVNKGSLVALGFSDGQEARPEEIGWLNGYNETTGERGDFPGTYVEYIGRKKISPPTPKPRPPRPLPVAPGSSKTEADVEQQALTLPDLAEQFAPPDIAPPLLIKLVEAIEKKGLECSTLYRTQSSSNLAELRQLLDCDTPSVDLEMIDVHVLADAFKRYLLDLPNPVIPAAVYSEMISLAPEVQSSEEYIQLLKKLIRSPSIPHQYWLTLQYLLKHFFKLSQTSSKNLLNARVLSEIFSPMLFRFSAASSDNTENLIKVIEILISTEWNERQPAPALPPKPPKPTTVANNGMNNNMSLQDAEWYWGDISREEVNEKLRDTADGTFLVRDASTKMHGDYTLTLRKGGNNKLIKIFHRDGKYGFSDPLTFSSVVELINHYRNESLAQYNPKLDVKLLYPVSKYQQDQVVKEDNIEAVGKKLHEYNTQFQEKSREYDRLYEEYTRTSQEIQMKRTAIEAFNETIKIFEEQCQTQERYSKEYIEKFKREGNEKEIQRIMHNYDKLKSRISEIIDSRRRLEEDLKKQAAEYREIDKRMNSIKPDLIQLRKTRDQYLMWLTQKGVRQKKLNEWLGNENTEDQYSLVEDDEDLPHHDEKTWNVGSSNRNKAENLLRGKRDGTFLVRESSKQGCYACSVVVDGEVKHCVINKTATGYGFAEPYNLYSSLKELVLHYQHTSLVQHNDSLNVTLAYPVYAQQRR
Chain of PI3-kinase p110-alpha/p85-alpha (P42336 whole entry, the tested form may be a part): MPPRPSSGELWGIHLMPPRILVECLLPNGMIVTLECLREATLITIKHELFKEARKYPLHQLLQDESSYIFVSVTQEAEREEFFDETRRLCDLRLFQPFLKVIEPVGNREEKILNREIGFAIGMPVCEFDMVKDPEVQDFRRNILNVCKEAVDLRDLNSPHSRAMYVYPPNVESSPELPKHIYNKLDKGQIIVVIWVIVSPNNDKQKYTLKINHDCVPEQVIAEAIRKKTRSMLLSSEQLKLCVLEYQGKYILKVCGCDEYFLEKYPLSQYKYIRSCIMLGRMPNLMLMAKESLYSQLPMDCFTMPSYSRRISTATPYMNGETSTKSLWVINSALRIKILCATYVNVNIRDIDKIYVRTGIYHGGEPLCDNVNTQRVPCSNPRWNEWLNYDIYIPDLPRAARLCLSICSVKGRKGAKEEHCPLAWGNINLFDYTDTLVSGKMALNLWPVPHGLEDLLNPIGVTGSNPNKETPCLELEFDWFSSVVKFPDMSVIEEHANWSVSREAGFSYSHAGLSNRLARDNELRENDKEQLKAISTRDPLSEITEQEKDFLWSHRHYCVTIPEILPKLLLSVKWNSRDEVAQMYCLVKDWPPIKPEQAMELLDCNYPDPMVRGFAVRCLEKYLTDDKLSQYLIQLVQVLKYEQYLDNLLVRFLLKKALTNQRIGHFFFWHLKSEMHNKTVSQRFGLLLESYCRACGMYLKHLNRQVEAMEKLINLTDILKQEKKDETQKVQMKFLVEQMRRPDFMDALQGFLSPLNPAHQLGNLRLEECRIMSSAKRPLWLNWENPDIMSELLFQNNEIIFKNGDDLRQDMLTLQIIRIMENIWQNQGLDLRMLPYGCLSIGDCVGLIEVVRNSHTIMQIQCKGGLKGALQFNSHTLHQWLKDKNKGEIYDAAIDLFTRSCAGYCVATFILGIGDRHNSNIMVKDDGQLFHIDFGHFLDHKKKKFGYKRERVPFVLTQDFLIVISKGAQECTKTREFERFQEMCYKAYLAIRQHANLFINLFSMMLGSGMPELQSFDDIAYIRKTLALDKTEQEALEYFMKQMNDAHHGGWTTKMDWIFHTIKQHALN

[4] = target: Serine/threonine-protein kinase mTOR (Homo sapiens, UniProt P42345); test: Inhibition of alexa fluor 647-labeled kinase tracer 314 binding to recombinant human N-terminal GST-tagged mTOR (1360 to 2549 residues) expressed in baculovirus expression system measured after 60 mins by TR-FRET based LanthaScreen Eu kinase binding assay
[5] = Substrate activity at human P-glycoprotein stably expressed in MDCK cells at 1 uM measured after 5 to 20 mins by UPLC-MS/MS analysis; type: ADME, cell-based; details: time 5-20 min
How it was run: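 CRISPR canine-MDR1-knockout MDCKII cells stably expressing human MDR1, with the knockout parent line as control. Cells grown 5 days on TransWell filters and preincubated in HBSS 30 min at 37 °C. Compound at 1 μM added apical or basolateral. Receiver sampled at 5, 10 and 20 min; UPLC-MS/MS.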

[6] = AUC (0 to 8 hrs) in male Sprague-Dawley rat plasma at 5 mg/kg, po; type: ADME, organism-based; parameters: time < 8 hr, route oral, dose 5 mg/kg
How it was run: (§2)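 Male Sprague Dawley rats, single oral dose of 5 mg/kg. Plasma and brain concentrations measured over 8 h, n = 3, mean ± SEM; AUC0−8 computed from the time course.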

[7] = AUC (0 to 8 hrs) in male Sprague-Dawley rat brain at 5 mg/kg, po; type: ADME, organism-based; parameters: time < 8 hr, route oral, dose 5 mg/kg; details: in vivo; how it was run: as §2
[8] = Metabolic stability in CD1 mouse hepatocytes assessed as half-life at 5 uM incubated for 3 hrs by LC-MS analysis; type: ADME, cell-based, Hepatocyte
How it was run: (§3)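 Cryopreserved primary hepatocytes in suspension from CD-1 mouse, Sprague-Dawley rat, Beagle dog and human. Compound at 5 μM final (from 10 mM DMSO stock). Samples taken at 0, 15, 60, 90 and 180 min and quenched with ACN plus internal standard. Parent quantified by LC-MS. Hepatocyte-free medium incubations served as negative control; 7-ethoxycoumarin as positive control. Duplicate; CLint per 10^6 cells and t1/2.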

[9] = Metabolic stability in Sprague-Dawley rat hepatocytes assessed as half-life at 5 uM incubated for 3 hrs by LC-MS analysis; type: ADME, cell-based, Hepatocyte; how it was run: as §3
[10] = Metabolic stability in Beagle dog hepatocytes assessed as half-life at 5 uM incubated for 3 hrs by LC-MS analysis; type: ADME, cell-based, Canis lupus familiaris, Hepatocyte; how it was run: as §3
[11] = Metabolic stability in human hepatocytes assessed as half-life at 5 uM incubated for 3 hrs by LC-MS analysis; type: ADME, cell-based, Hepatocyte
How it was run: as §3, with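 “stock).” for “stock). Samples taken at 0, 15, 60, 90 and 180 min and quenched with ACN plus internal standard.”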

[12] = Cmax in C57BL/6J mouse plasma at 25 mg/kg, po administered as single dose by mass spectrometry based UHPLC analysis; type: ADME, organism-based; parameters: route oral, dose 25 mg/kg
How it was run: (§4)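 One oral dose of 25 mg/kg to female C57BL/6J mice. Plasma and brain concentrations followed over time, n = 3 per time point (mean).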

[13] = Tmax in C57BL/6J mouse plasma at 25 mg/kg, po administered as single dose by mass spectrometry based UHPLC analysis; type: ADME, organism-based
How it was run: (§5)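 Female C57BL/6J mice given a single oral dose of 25 mg/kg. Plasma and brain levels followed over time (n = 3 per time point, mean). Tmax is the time of maximal concentration.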

[14] = Elimination half life in C57BL/6J mouse plasma at 25 mg/kg, po administered as single dose by mass spectrometry based UHPLC analysis; type: ADME, organism-based; details: read-out: beta t1/2 (converted); how it was run: as §4
[15] = AUC (0 to 8 hrs) in C57BL/6J mouse plasma at 25 mg/kg, po administered as single dose by mass spectrometry based UHPLC analysis; type: ADME, organism-based; parameters: time < 8 hr, route oral, dose 25 mg/kg; how it was run: as §4
[16] = Clearance in C57BL/6J mouse plasma at 25 mg/kg, po administered as single dose by mass spectrometry based UHPLC analysis; type: ADME, organism-based; how it was run: as §4
[17] = Cmax in C57BL/6J mouse brain at 25 mg/kg, po administered as single dose by mass spectrometry based UHPLC analysis; type: ADME, organism-based; parameters: route oral, dose 25 mg/kg; how it was run: as §4
[18] = Tmax in C57BL/6J mouse brain at 25 mg/kg, po administered as single dose by mass spectrometry based UHPLC analysis; type: ADME, organism-based; how it was run: as §5
[19] = Elimination half life in C57BL/6J mouse brain at 25 mg/kg, po administered as single dose by mass spectrometry based UHPLC analysis; type: ADME, organism-based; details: read-out: beta t1/2 (converted); how it was run: as §4
[20] = AUC (0 to 8 hrs) in C57BL/6J mouse brain at 25 mg/kg, po administered as single dose by mass spectrometry based UHPLC analysis; type: ADME, organism-based; parameters: time < 8 hr, route oral, dose 25 mg/kg; how it was run: as §4
Mus musculus [21] = test: In vivo inhibition of PI3Kalpha in C57BL/6J mouse assessed as increase in plasma glucose concentration at 25 mg/kg, po measured after 8 hrs by glucoseoxidase-peroxide coupled colorimetric assay; type: functional, organism-based
How it was run: (§6)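 Female C57BL/6J mice given one oral dose (25 mg/kg); plasma insulin and glucose monitored over time, mean ± SEM.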

Mus musculus [22] = test: In vivo inhibition of PI3Kalpha C57BL/6J mouse assessed as increase in plasma insulin concentration at 25 mg/kg, po measured after 8 hrs by ELISA; type: functional, organism-based; how it was run: as §6

Row | Structure (SMILES) | IC50 [1] [nM] | IC50 [2] [nM] | Ki [3] [nM] | Ki [4] [nM] | further results
1 | COC[C@@H]1COCCN1c1nc(-c2cnc(N)cc2C(F)F)nc(N2CCOC[C@H]2C)n1 | 956 | 426 | > 1000 | 23 | –
2 | C[C@@H]1COCCN1c1nc(-c2cnc(N)cc2C(F)F)nc(N2CCOC[C@H]2C)n1 | 436 | 261 | 469 | 14 | –
3 | C[C@@H]1COCCN1c1nc(-c2cnc(N)cc2C(F)F)nc(N2CCOCC23CCC3)n1 | 271 | 192 | 404 | 11 | –
4 | C[C@@H]1COCCN1c1nc(-c2cnc(N)cn2)nc2c1C[C@@H]1COCCN21 | – | – | – | – | AUC(0-t) at 8 h [6]: > 5500 ng·h/mL; AUC [7]: < 110 ng·h/g
5 | C[C@@H]1COCCN1c1nc(-c2cnc(N)cc2C(F)F)nc(N2CCOC[C@H]2CO)n1 | 1480 | > 1000 | > 1000 | 50 | –
6 | C[C@@H]1COCCN1c1nc(-c2cnc(N)cc2C(F)F)nc(N2CCOC[C@@H]2CO)n1 | 524 | 471 | > 1000 | 28 | –
7 | C[C@@H]1COCCN1c1nc(-c2cnc(N)cc2C(F)F)nc(N2C3COCC2C3)n1 | 1560 | 407 | > 1000 | 73 | –
8 | CCOc1ccc2ccc(=O)oc2c1 | – | – | – | – | half-life at 5 µM [8]: 21 min; half-life at 5 µM [9]: 55 min; half-life at 5 µM [10]: 14 min; half-life at 5 µM [11]: 31 min
9 | CNC(=O)c1cccc(-c2ccc3c(N4CCOC[C@@H]4C)nc(N4CCOC[C@@H]4C)nc3n2)c1 [VISTUSERTIB] | – | – | – | – | Cmax [12]: 7190 ng/mL; Tmax [13]: 30 min; half-life [14]: 450 min; AUC(0-t) at 8 h [15]: 33700 ng·h/mL; CL/F [16]: 11 mL/min/kg; Cmax [17]: 286 ng/mL; Tmax [18]: 30 min; half-life [19]: 516 min; AUC(0-t) at 8 h [20]: 1340 ng·h/mL; inhibition (Mus musculus [21]): inactive; inhibition (Mus musculus [22]): inactive
10 | C[C@@H]1COCCN1c1nc(-c2cnc(N)cc2C(F)F)nc(N2[C@H](C)COC[C@H]2C)n1 | 506 | 392 | > 1000 | 25 | –

Second part, led by results:

Row | IC50 [1] [nM] | IC50 [2] [nM] | Ki [3] [nM] | Ki [4] [nM] | Structure (SMILES) | further results
11 | 173 | 137 | 33 | 11 | C[C@@H]1COCCN1c1nc(-c2cnc(N)cc2C(F)F)nc(N2CCOC[C@@H]2C)n1 | Activity [5]: Not Active
12 | – | – | 19 | 8 | C[C@@H]1COCCN1c1nc(-c2cnc(N)cc2C(F)F)nc(N2CCOCC2)n1 | Activity [5]: Not Active
13 | 1340 | 561 | > 1000 | 42 | C[C@@H]1CN(c2nc(-c3cnc(N)cc3C(F)F)nc(N3CCOC[C@H]3C)n2)C[C@H](C)O1 | –
14 | 248 | 241 | 63 | 67 | CC[C@H]1COCCN1c1nc(-c2cnc(N)cc2C(F)F)nc(N2CCOC[C@H]2C)n1 | –
15 | 200 | 136 | 233 | 6.4 | C[C@@H]1COCCN1c1nc(-c2cnc(N)cc2C(F)F)nc(N2[C@@H](C)COC[C@@H]2C)n1 | –
16 | 231 | 238 | 65 | 18 | CC[C@@H]1COCCN1c1nc(-c2cnc(N)cc2C(F)F)nc(N2CCOC[C@H]2C)n1 | –
